A selection: hits, their analogues and other compounds. The true share with any hit is near 3.1%.
ERAP1 inh: blocks human ERAP1 aminopeptidase activity. Q9NZ08. recombinant ERAP1, Leu-AMC fluorescence, 60 min. inhibition, % at 10.7 µM. 340,000 compounds, 0.15% hits. AID 652197;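 active = mean replicate inhibition of at least 30%, or all replicates individually reaching that 30% level; inactive = mean below 30% and not every replicate reaching it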;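 also: 0% = neutral control wells and 100% = L-leucinethiol positive control wells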
CFTR F508del cor: CFTR F508del correction in bronchial cells | CFBE cells, YFP halide quenching; stimulated with forskolin plus potentiator P3; % fluorescence drop versus neutral controls | activity (quench increase), % at 7.58 µM | 350,000 compounds, 0.36% hits | AID 720511;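 active = mean added fluorescence quench of at least 8% versus neutral control, with both replicates also reaching 8%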;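 also: cells transiently co-express mutant CFTR-F508del with the halide-sensitive YFP; corrector assay measuring rescue of mutant channel to the surface after 24 h compound exposure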
SIRT5 inh: inhibitors of human sirtuin-5 desuccinylase. Q9NXA8. Purified SirT5, succinyl-peptide AMC, trypsin-coupled fluorescence. inhibition, % at 15 µM. 330,000 compounds, 1.1% hits; in the data active = inhibition above about 15%
Target sequence (Q9NXA8 whole entry, looked up): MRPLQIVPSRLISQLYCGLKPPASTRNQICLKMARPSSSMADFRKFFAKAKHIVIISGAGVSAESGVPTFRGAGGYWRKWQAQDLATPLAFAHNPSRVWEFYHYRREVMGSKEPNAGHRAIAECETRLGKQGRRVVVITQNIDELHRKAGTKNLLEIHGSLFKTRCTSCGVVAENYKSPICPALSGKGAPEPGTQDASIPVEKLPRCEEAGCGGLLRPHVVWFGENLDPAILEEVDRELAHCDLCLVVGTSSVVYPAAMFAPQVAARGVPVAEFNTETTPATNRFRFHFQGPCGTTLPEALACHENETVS
S100A4 MyoIIA: S100A4-myosin IIA interaction inhibition. P26447. S100A4/TAMRA-MyoIIA peptide fluorescence polarization. inhibition, % at 10.7 µM. 360,000 compounds, 0.14% hits;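 active = mean inhibition of at least 70% across replicates, with every replicate also reaching that level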
Target sequence (P26447 whole entry, looked up): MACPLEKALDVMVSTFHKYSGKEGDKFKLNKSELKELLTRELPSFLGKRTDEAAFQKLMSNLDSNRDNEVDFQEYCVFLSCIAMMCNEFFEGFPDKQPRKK
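Material: S100A4 monomer (human). Medium: Calcium-containing HEPES buffer, pH 7.2. Probe or stimulus: labelled myosin peptide probe, 5 nM. Compound dosing: one concentration per compound. Timing: polarization read 5 min after assay mix addition, stable 5–60 min. Benchmarks: DMSO as neutral control, TFP as positive control.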
Ecoli rRNA inh: inhibits bacterial ribosomal RNA function over humanized ribosomes. E. coli WT GFP vs humanized-ribosome RFP mutants, fluorescence, 24 h; active compounds read low; DMSO median 0, no signal -100. GFP signal change (wild-type ribosome), % (test concentration not listed). 350,000 compounds, 1.6% hits. AID 720706;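 active = significant combined selectivity score with lowered wild-type GFP, culture density cut under 30%, mutant RFP and density less affected; inactive = any of these conditions unmet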
* marks the source's active call; other numbers are inactive results; · = no result given; ! = a repeat was not active.

SMILES	ERAP1 inh	CFTR F508del cor	SIRT5 inh	S100A4 MyoIIA	Ecoli rRNA inh
Cc1cccc(CC(=O)Nc2cccnc2)c1	1.3	8.4*	7.2	-5.1	4.9
C[N+]1(CC2COC3(CCCCC3)O2)CCCC1 (stereo unspecified)	80.7*	0.3	-3.9	-1.1	9.3
C[C@@H]1CN([C@@H](C)CO)C(=O)c2cc(NS(=O)(=O)c3ccc(F)cc3)ccc2O[C@@H](C)CCCCO[C@H]1CN(C)CC1CCCCC1	1.7	1.5	8.6	3.1	-0.4
O=C(N[C@H]1CC[C@H](CCNS(=O)(=O)c2ccc(Cl)cc2)O[C@@H]1CO)c1cccc(F)c1	2.3	1.6	-1.9	0.9	-25.2*!
C[C@@H]1CCCCO[C@H](CN(C)C(=O)c2ccncc2)[C@@H](C)CN([C@H](C)CO)C(=O)c2cc(NC(=O)Cc3ccccc3)ccc2O1	-6.0	0.6	5.5	3.0	3.4
C[C@@H]1CN([C@H](C)CO)C(=O)c2cc(NS(=O)(=O)c3ccc(Cl)cc3)ccc2O[C@@H](C)CCCCO[C@@H]1CN(C)Cc1ccc(Cl)c(Cl)c1	-4.6	2.3	7.4	-4.6	3.7
C[C@@H]1CN([C@@H](C)CO)C(=O)Cc2cc(NS(=O)(=O)c3ccc(F)cc3)ccc2O[C@@H]1CN(C)Cc1ccc(C(F)(F)F)cc1	-2.3	2.8	18.3*	-0.4	0.2
O=C(NNC(=O)c1cccc(S(=O)(=O)N2CCc3ccccc32)c1)c1ccccc1	-11.8	0.3	2.1	-1.3	-25.5*
CN(N=Nc1ccc([N+](=O)[O-])cc1)c1ccccc1	5.4	-2.4	2.9	34.4	18.6
Cc1cccc(NC(=O)NCCN2CCCCC2)c1	1.6	-3.0	2.0	-67.8	8.9
Cc1ccc(/C=C2\SC(=S)N(NS(=O)(=O)c3ccc(C)cc3)C2=O)cc1	1.8	-0.3	6.0	-1.8	-39.5
CCOc1cc(/C=C\[N+](=O)[O-])ccc1OCC(=O)N1CCOCC1	1.8	1.1	-0.7	-3.4	1.4
COc1ccc(CCC(=O)N2CCN(S(=O)(=O)c3ccc(OC)c([N+](=O)[O-])c3)CC2)cc1	-0.2	-3.2	·	-2.7	·
COc1ccccc1NC(=O)c1c(C)nn(-c2ccccc2)c1Cl	-1.6	0.0	-1.1	1.1	-35.6*
COc1ccc(OCC(=O)Nc2ccc(NC(=O)c3cccs3)cc2)cc1	-1.2	0.7	102.2*	-2.3	7.4
CC(C)c1cn(CC[C@@H]2CC[C@H](NS(=O)(=O)c3ccccc3)[C@H](CO)O2)nn1	-3.6	-1.2	-2.1	-4.2	1.4
CCOc1cc(/C=N/N=C2/NC(=O)C(CC(=O)O)S2)ccc1OS(=O)(=O)c1ccc(C)cc1 (stereo unspecified)	-1.5	4.0	4.4	1.6	-7.8
CCS(=O)(=O)NCC[C@@H]1CC[C@@H](NC(=O)C2CCCC2)[C@@H](CO)O1	-0.4	-3.3	1.6	-3.1	-0.7
O=C(CN1C(=O)C2(OCCO2)c2cc(Br)ccc21)NO	34.3*	1.4	-0.3	-3.9	-15.9
CNC[C@@H]1Oc2ccc(NC(=O)NC3CCCCC3)cc2CC(=O)N([C@@H](C)CO)C[C@@H]1C	3.7	0.4	6.9	-0.8	2.9
C#CCn1c(=NC(=O)c2ccc(Cl)s2)sc2cccc(OC)c21	30.3*	-1.5	3.9	1.8	-1.3
CC(C)C#Cc1ccc2c(c1)O[C@@H](CN(C)Cc1ccccn1)[C@H](C)CN([C@H](C)CO)S2(=O)=O	-0.5	1.4	18.7*	-3.3	-43.2
O=C(O)CCCC(=O)N1CCc2cc(S(=O)(=O)NCc3ccccc3)ccc21	-1.8	-0.1	3.9	0.3	4.7
C[C@@H]1CN([C@@H](C)CO)C(=O)c2cc(NC(=O)Nc3cccc4ccccc34)ccc2O[C@H]1CN(C)C(=O)Nc1ccccc1	-9.8	-0.2	0.5	-2.9	-3.2
C1CCC(C(CC2CCCCN2)C2CCCCC2)CC1 (stereo unspecified)	-5.4	9.9*!	-6.4	8.6	-57.2
SMILES	ERAP1 inh	CFTR F508del cor	SIRT5 inh	S100A4 MyoIIA	Ecoli rRNA inh
CO[C@H]1CN(C)C(=O)c2cc(NC(=O)CC(F)(F)F)ccc2OC[C@H](C)N(C(C)=O)C[C@H]1C	-3.0	0.5	2.2	-7.7	2.2
O=C(COC(=O)c1ccc(Br)cc1)NCCC1=CCCCC1	1.9	2.4	6.9	-1.4	16.8
C/C=C/c1ccc2c(c1)O[C@H](CN(C)C(=O)Nc1cc(F)ccc1F)[C@H](C)CN([C@H](C)CO)S2(=O)=O	0.6	2.0	6.4	4.9	-3.9
Cc1ccc(S(=O)(=O)NNC(=O)Nc2ccc([N+](=O)[O-])cc2)c(C)c1	1.4	-1.7	-4.3	-6.6	-22.6*
COc1ccccc1NC(=O)COC(=O)c1[nH]c(=O)[nH]c(=O)c1N	1.0	3.5	17.2*	5.5	·
COc1cccc2c(C)cc(N3CCCCCC3)nc12	0.6	2.6	-2.8	-3.0	5.5
C[C@H]1CCCCO[C@@H](CN(C)C(=O)C2CCCCC2)[C@@H](C)CN([C@@H](C)CO)C(=O)c2cc(NC(=O)Nc3ccc(C(F)(F)F)cc3)ccc2O1	0.3	10.4*	-8.0	2.3	0.2
CCCOc1cc(N(CC)CC)ccc1/C=C(/C#N)c1nc2ccc(C)cc2[nH]1	-2.5	33.7*	0.1	-15.5	28.1
Fc1ccc(N2CCN(c3nc(CN4CCOCC4)nc4scc(-c5ccccc5)c34)CC2)cc1	4.5	1.2	-0.6	-0.8	-24.9*
Cc1cc(N/N=C/c2ccc(O)cc2)c2cccc(C)c2n1	4.8	-13.1	21.0*	-1.7	-15.3
O=C(CN1c2ccccc2S(=O)(=O)c2ccccc21)NCc1ccc(F)cc1	4.1	-1.1	-2.2	-6.4	-32.7*
C[C@@H]1CN([C@@H](C)CO)C(=O)c2cc(NS(=O)(=O)c3ccc(Cl)cc3)ccc2O[C@@H](C)CCCCO[C@@H]1CN(C)Cc1ccc(C(=O)O)cc1	-1.3	0.0	4.5	-5.1	-2.1
COc1ccc(CNC(=O)C[C@@H]2CC[C@H]3[C@H](COc4ccc(NC(C)=O)cc4C(=O)N3C)O2)cc1	-2.2	0.4	2.9	-2.4	-2.2
Cc1ccc(S(=O)(=O)N(C)C[C@@H]2OCCCC[C@@H](C)Oc3ccc(NS(=O)(=O)c4ccc(F)cc4)cc3C(=O)N([C@H](C)CO)C[C@@H]2C)cc1	3.4	0.9	4.3	-4.7	2.6
O=C(CCS(=O)(=O)Cc1ccccc1F)NCCc1ccc(Cl)cc1	3.1	1.5	16.6*	2.8	12.2
COc1ccc(CN2C(=O)c3ccccc3C2c2nnnn2C(C)C)cc1 (stereo unspecified)	·	-0.4	-6.8	-4.4	8.0
CC(=O)c1ccc(NC(=O)Nc2ccc(Br)cc2C)cc1	·	-1.4	0.1	1.2	-18.6*
O=C(NCC1CCCO1)C1CCN(C2CCN(Cc3ccco3)CC2)CC1 (stereo unspecified)	-5.1	-2.1	0.1	0.4	14.7
CCCN1CCN(C(=O)c2ccc3nc(CC)c(CC)nc3c2)CC1	1.0	0.8	20.3*	6.0	7.2
CCCNC(=O)C[C@@H]1CC[C@@H]2[C@H](COc3ccc(NC(=O)Nc4cccc(C)c4)cc3C(=O)N2C)O1	-2.3	-0.8	1.6	-6.6	-4.6
C[C@@H]1CN([C@@H](C)CO)C(=O)c2cc(NS(=O)(=O)c3ccccc3)ccc2O[C@@H]1CN(C)Cc1ccc(Oc2ccccc2)cc1	-3.9	-1.0	20.2*	3.6	-1.1
COC(=O)[C@H]1[C@H](CO)[C@H]2Cn3c(ccc(-c4cccc(F)c4)c3=O)[C@H]2N1C(=O)CC1CC1	-0.1	0.1	-15.8	-9.5	0.2

Bioassay records deposited in PubChem by Broad Institute.
